Measured values of several laboratories.
Each line is one published result; the experiments were not run side by side.
Target: Receptor tyrosine-protein kinase erbB-4 (ERBB4, Homo sapiens, UniProt Q15303)

SMILES	test	setting	quantity	value
C1=C/COCc2cc(ccc2OCCN2CCCC2)Nc2nccc(n2)-c2cccc(c2)COC/1	binding	0.1 µM	remaining binding	88%
N#Cc1ccc(NC(=O)Nc2ccccc2)cc1	cell-free assay, competition with immobilised ligand	25 µM	remaining binding	100%
Cc1ccc(NC(=O)c2ccnc(C(F)(F)F)c2)cc1-c1cc(OCCO)nc(N2CCOCC2)c1	binding, competition with immobilised ligand	1 µM	remaining binding	99%
CC#CC(=O)N1CCC[C@H]1c1nc(-c2ccc(C(=O)Nc3ccccn3)cc2)c2c(N)nccn12	enzyme activity, inhibitor	1 µM	inhibition	96%
C#Cc1cnc(Nc2ccnc(CO)c2)nc1Nc1ccccc1S(C)(=O)=NC#N (centres unmarked)	cell-free assay	1 µM	remaining signal	86%
COc1c(Cl)cccc1Nc1c(-c2ccncc2OC[C@@H]2COCCO2)[nH]c2c1C(=O)NCC2	enzyme activity, inhibitor, radiometric	1 µM	inhibition	> 80%
COc1ccc2oc(-c3ccc4nc(N)oc4c3)c/c(=N\c3ccccc3NC(=O)CCN)c2c1	binding	1 µM	remaining binding	109%
CN1CCN(C(=O)c2ccc(NC(=O)Nc3ccc(N(C)c4ccnc(Nc5ccc(CS(C)(=O)=O)cc5)n4)cc3)cc2)CC1	binding, competition with immobilised ligand	1 µM	remaining binding	77%
C=CC(=O)N1CCC[C@@H](n2nc(-c3ccc(Oc4ccccc4)cc3)c3c(N)ncnc32)C1	enzyme activity, inhibitor	1 µM	inhibition	100%
C#Cc1cc(-c2cc(Nc3nc(N[C@@H](C)c4ccc(F)cn4)ncc3Cl)n[nH]2)ccc1C=O	enzyme activity, inhibitor	0.2 µM	inhibition	54.3%
CCCCC(=O)Nc1ccc(-c2ccc3ncn(CCC)c(=O)c3c2)cn1	binding, competition with immobilised ligand	0.5 µM	remaining binding	100%
